697 NFkB inh: lowers PMA/ionomycin-induced NF-kB signal in 697 B cells | 697 B-cell NF-kB luciferase reporter, 16 h | inhibition, % at 4 µM | actives 0.33% (n = 330,000); in the data active means inhibition above about 35%
APP transl inh: APP translation inhibition. inhibition, % at 2 µM. AID 1285. actives 0.82% (n = 190,000). SH-SY5Y APP 5'UTR-luciferase reporter, luminescence;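 active means inhibition above a set limit, derived from the sample mean plus 3 SD, cut at about 45% in these data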
Hep lipid drop: modulators of hepatic lipid droplet formation; AML12 mouse hepatocytes, oleate lipid droplets, BODIPY imaging; inhibition, % at 6.5 µM; actives 0.4% (n = 240,000);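 active means lipid droplet intensity inhibited by at least 50%, with more than 500 cells counted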
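Assay system: AML12 hepatocytes (mouse); Probe or stimulus: oleic acid at 100 µM to induce lipid droplet formation; Dosing: compound at 6.5 µM only; Schedule: compound with oleate, overnight; Detection: fluorescence imaging, 20x objective, two fields per well; Measure: % inhibition of lipid droplet signal.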
Jurkat NFkB inh: inhibitors of the PMA/ionomycin-induced NF-kB reporter in Jurkat cells. PMA/ionomycin-induced NF-kB luciferase reporter, luminescence. inhibition, % at 4 µM. actives 0.53% (n = 330,000); in the data active means inhibition above about 50%
aSyn 5UTR inh: 5' untranslated region of α-synuclein, MLPCN primary screen. alpha-synuclein 5'UTR reporter, inhibitor activity. inhibition, % (tested at 7.5 µM). actives 0.82% (n = 300,000). AID 1813; in the data active means inhibition above about 60%;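 further: H4 neuroglioblastoma cells stably carrying SNCA 5'UTR luciferase fusion; 0% = DMSO wells and 100% = positive control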
TAG inh: inhibitors of triacylglycerol accumulation; H9c2 cells, Nile Red lipid (TAG) fluorescence; cells loaded with 200 µM oleic acid; inhibition, % at 12.5 µM; actives 0.66% (n = 230,000); AID 651582;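 active means pattern-corrected inhibition of lipid staining of at least 50% with the nuclear-stain viability signal not falling by more than 50%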;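 further: 0% = DMSO wells and 100% = triacsin C control wells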
H9c2 TAG conf: triacylglycerol accumulation inhibition, confirmation | shares compounds with TAG inh | H9c2 lipid accumulation, Nile Red fluorescence; cells loaded with 200 µM oleic acid | inhibition, % at 12.5 µM | actives 71% (n = 990) | AID 651629;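 active means mean inhibition across replicates of 40% or more; inactive means mean inhibition below 40%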;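 further: plate controls were DMSO only wells for no effect and Triacsin C treated wells for full effect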
Active calls of the source: *; . = not tested or not shown. Only some compounds are listed: those with a hit (about 1.9% of all), similar ones and a draw of the others.

SMILES	697 NFkB inh	APP transl inh	Hep lipid drop	Jurkat NFkB inh	aSyn 5UTR inh	TAG inh	H9c2 TAG conf
CC(C)n1cc(/C=C2/NC(=O)N(c3cccc(Cl)c3)C2=O)c2ccccc21	-1	-6	-2	32	2	55*	23
NC(=O)c1sc2nc(-c3cccnc3)ccc2c1N	2	.	4	-5	-102	4	.
Cc1cccc(-c2ccc3[nH]c4c(c3c2)CCN2C[C@@H]([C@H](C)O)[C@@H](N(C)C(=O)Nc3ccc(F)cc3)C[C@@H]42)c1	.	.	.	.	.	50*	48*
CN(C)CCCNc1nc2sc3c(c2c(=O)n1CCc1ccccc1)CCCCC3	7	.	7	0	36	60*	34
COc1ccccc1N1CCN(C(=O)CSc2nc3ccccc3nc2N2CCCCC2)CC1	5	.	14	12	29	15	.
C[C@H]1CCCCO[C@H](CN(C)CC2CCCCC2)[C@@H](C)CN([C@@H](C)CO)C(=O)c2cc(NS(=O)(=O)c3ccccc3)ccc2O1	.	.	.	.	.	57*	58*
COc1ccccc1-c1cc2nc(C)c(CCC(=O)NCc3ccco3)c(C)n2n1	33	0	-13	9	21	-2	.
Cc1nc2sc(C(c3ccccc3)N3CCN(C)CC3)c(O)n2n1 (stereo unspecified)	7	.	-9	0	-2	-3	.
O=C(NCCCN1CCCC1=O)c1cccc(S(=O)(=O)Nc2ccccc2Cl)c1	7	.	.	-5	.	5	.
NC(Cc1ccc(F)cc1)c1csc(Nc2ccc(C(F)(F)F)cn2)n1 (stereo unspecified)	.	.	.	.	.	90*	74*
COc1ccccc1NS(=O)(=O)c1cc(NC(=O)/C=C/c2cccs2)ccc1N1CCOCC1	-51	-2	5	18	-41	54*	32
O=[N+]([O-])c1ccc(CSc2ccc(S(=O)(=O)N3CCCCCC3)cn2)cc1	19	.	.	18	.	-71	.
CCOC(=O)c1c(C)nc2sc3c(c2c1-c1ccc(OC)cc1)NC(c1ccccc1)NC3=O (stereo unspecified)	-18	8	.	-1	3	.	.
Cc1ccc(NC(=S)N(CCCN2CCCC2)Cc2cccn2Cc2ccc(Cl)cc2)cc1Cl	-3	-45	-11	1	0	78*	93*
COCCCn1c(SCC(=O)Nc2nc3ccccc3s2)nnc1-c1ccoc1C	3	-18	0	5	21	51*	34
CCCCC(CC)C(=O)Nc1cc(C(=O)NCc2ccc(C)cc2)ccc1N1CCC2(CC1)CC(c1ccccc1)=NO2 (stereo unspecified)	-26	.	10	7	16	56*	55*
O=C(NNc1ccccn1)C(c1ccccc1)c1ccccc1	6	20	2	4	2	.	.
CCCCNC(=O)C1(C)CCN1C(=O)c1ccc2sccc2c1 (stereo unspecified)	.	.	.	.	.	1	.
CC(C)(C)NC(=O)C(c1ccc(-c2ccccc2)cc1)N(C[C@H]1CC[C@@H]([C@@H]2CC[C@H](CO)O2)O1)C(=O)c1ccc(-c2ccccc2)cc1 (stereo partly specified)	14	.	.	.	.	60*	67*
CCNC(=O)C1CCCN(C(=O)c2ccccc2F)CC1 (stereo unspecified)	.	.	.	.	.	2	.
Cc1ccc(-n2cc(CNCCCn3cccn3)c(-c3cccc(C)c3)n2)cc1	2	.	19	5	18	52*	52*
COc1ccc2c(c1)-c1c(ssc1=S)C(C)(C)N2C(=O)CSC1=NCCS1	19	-10	-5	13	-2	-10	.
COc1ccc(-c2csc3nc(C)nc(N4CCCCC4)c23)cc1OC	24	1	-2	6	-9	6	.
COc1cc(OC)c2ccc(=O)oc2c1C(CCN1CCN(c2ccccc2)CC1)c1ccc(N(C)C)cc1 (stereo unspecified)	4	.	-4	13	16	-10	.
CCCCOc1ccc(NC(=O)C(=O)NCCC2=CCCCC2)cc1	-29	1	-1	-42	9	64*	8
Fc1ccc(Nc2nc(-c3ccncc3)nc3ccccc23)cc1F	9	9	29	-19	-5	.	.
CCOC(=O)c1sc2nc(CSc3ccccc3)nc(NCCN(C)C)c2c1C	1	-31	6	1	-15	52*	62*
COc1ccc(CN(C)C[C@@H]2OCCCC[C@H](C)Oc3ccc(NC(=O)Nc4ccc(F)cc4)cc3C(=O)N([C@H](C)CO)C[C@H]2C)cc1	.	.	.	.	.	63*	47*
